Article PMC3321063 (Bioorganic & medicinal chemistry letters, 2012)
Entries after “also recorded” stand apart in the source; their conditions may differ.

Columns and labels:
PS1-NTF = PS1-NTF (Homo sapiens, UniProt P49768); assay type: binding; conditions: HeLa membranes; for PS1-NTF photolabeling: irradiation ~350 nm
In short: (§1)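 HeLa membranes (800 μg/1.2 mL PBS) incubated 1 h at 37 °C with clickable photoprobe (20 nM) with or without competing GSI (1 μM), then irradiated at ~350 nm for 30 min at 4 °C and pelleted. Click reaction in PBS: TCEP 1.0 mM, CuSO4 1.0 mM, TBTA 0.1 mM, biotin-azide 0.1 mM, 1 h RT with agitation. Pelleted membranes solubilized in RIPA, streptavidin-enriched, SDS-PAGE, Western blot.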

[1] = tested on: intracellular γ-secretase; conditions: previous studies; cited from earlier work
[2] = biological target: T1, signal peptide peptidase (SPP) (Homo sapiens, UniProt Q8TCT9); assay type: binding; conditions: HeLa membranes, probe 20 nM
T1 sequence (Q8TCT9 1-377): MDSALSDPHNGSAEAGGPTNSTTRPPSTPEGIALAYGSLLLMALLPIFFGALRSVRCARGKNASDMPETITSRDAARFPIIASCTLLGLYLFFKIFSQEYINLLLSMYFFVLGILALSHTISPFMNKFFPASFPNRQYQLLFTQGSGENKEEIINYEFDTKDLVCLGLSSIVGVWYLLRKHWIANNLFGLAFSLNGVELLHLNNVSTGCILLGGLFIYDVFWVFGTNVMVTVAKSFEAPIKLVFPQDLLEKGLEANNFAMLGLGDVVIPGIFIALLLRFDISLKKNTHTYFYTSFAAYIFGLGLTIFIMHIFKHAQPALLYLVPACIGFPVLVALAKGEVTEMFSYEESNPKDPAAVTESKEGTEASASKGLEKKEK
In short: as §1

PS1-CTF = PS1-CTF (Homo sapiens, UniProt P49768); assay type: binding; conditions: HeLa membranes, probe 20 nM
In short: as §1

SPP photolabeling [2]	SMILES	PS1-NTF photolabeling (PS1-NTF; probe 20 nM)	further results
–	CC(C)C[C@H](NC(=O)[C@H](Cc1ccccc1)C[C@@H](O)[C@H](Cc1ccccc1)NC(=O)OC(C)(C)C)C(=O)N[C@@H](Cc1ccccc1)C(N)=O [compound 1, reference compound]	–	blocking of PS1-NTF labeling by competitor (PS1-NTF; competitor 1 μM, probe 2 or 4): PS1-NTF labeling was blocked
–	CC(C)C[C@H](NC(=O)[C@H](Cc1ccccc1)C[C@@H](O)[C@H](Cc1ccccc1)NC(=O)c1ccc(C(=O)c2ccccc2)cc1)C(=O)N[C@@H](Cc1ccccc1)C(=O)NCCCCCNC(=O)CCCC[C@@H]1SC[C@@H]2NC(=O)N[C@@H]21 [compound 2]	–	cell penetration (plasma membrane, access to intracellular γ-secretase) [1]: cannot
minimal labeling of SPP	C#CCCCCNC(=O)[C@H](Cc1ccccc1)NC(=O)[C@H](CC(C)C)NC(=O)[C@H](Cc1ccccc1)C[C@@H](O)[C@H](Cc1ccccc1)NC(=O)c1ccc(C(=O)c2ccccc2)cc1 [compound 4]	efficient PS1-NTF photolabeling; also recorded: strongly labeled PS1-NTF vs. CTF	labeling efficiency of PS1-NTF relative to 2 (fold less) (PS1-NTF; probe 20 nM, after click reaction with biotin-azide): 2–3 fold
significant labeling of SPP	C#CCCCCNC(=O)[C@H](Cc1ccc(C(=O)c2ccccc2)cc1)NC(=O)[C@H](CC(C)C)NC(=O)[C@H](Cc1ccccc1)C[C@@H](O)[C@H](Cc1ccccc1)NC(=O)OC(C)(C)C [compound 5]	minimal PS1-NTF labeling	PS1-CTF photolabeling (PS1-CTF): expected preference for PS1-CTF
